Measurements taken from ChEMBL document CHEMBL1629690, “Development of hexadecyloxypropyl tenofovir (CMX157) for treatment of infection caused by wild-type and nucleoside/nucleotide-resistant HIV” (Antimicrob Agents Chemother, 2010).

What was measured:
[1] = tested on: Human immunodeficiency virus 1; assay: Antiviral activity against HIV1 isolate 185 harboring reverse transcriptase T215Y mutant gene by phenosense assay; assay type: functional, organism-based; settings: Human immunodeficiency virus 1, isolate 185
Outline: (§1)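 Recombinant-virus PhenoSense HIV assay run on a panel of 30 NRTI-resistant HIV-1 mutants and two wild-type viruses. Each virus is tested across increasing drug concentrations to give an inhibition curve and EC50. Fold change is the test recombinant EC50 divided by the EC50 of the drug-sensitive wild-type reference virus.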

[2] = tested on: Human immunodeficiency virus 1; assay: Antiviral activity against HIV1 isolate 215 harboring reverse transcriptase D67N/K70E mutant gene by phenosense assay; assay type: functional, organism-based; settings: Human immunodeficiency virus 1, isolate 215
Outline: (§2)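 PhenoSense HIV recombinant virus assay: patient-derived HIV-1 with major NRTI resistance mutations tested against increasing drug concentrations to give inhibition curves. EC50 is the concentration giving 50% inhibition. Fold change is the test recombinant EC50 divided by the EC50 of a drug-sensitive wild-type reference virus. Panel of 30 NRTI-resistant isolates plus two wild-type viruses.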

[3] = tested on: Human immunodeficiency virus 1; assay: Antiviral activity against HIV1 isolate 180 harboring reverse transcriptase K65R mutant gene obtained as site-directed mutant of NL4-3 by phenosense assay relative to wild type; assay type: functional; outline: as §1
[4] = tested on: Human immunodeficiency virus 1; assay: Antiviral activity against HIV1 isolate 071 harboring reverse transcriptase 65R/S68N/184V mutant gene by phenosense assay relative to wild type; assay type: functional; outline: as §1
[5] = tested on: Human immunodeficiency virus 1; assay: Antiviral activity against HIV1 isolate 192 harboring reverse transcriptase M41L/T215Y mutant gene by phenosense assay relative to wild type; assay type: functional; outline: as §1
[6] = tested on: Human immunodeficiency virus 1; assay: Antiviral activity against HIV1 isolate 200 harboring reverse transcriptase M41L/L210W/T215Y mutant gene by phenosense assay relative to wild type; assay type: functional; outline: as §1
[7] = tested on: Human immunodeficiency virus 1; assay: Antiviral activity against HIV1 NL 4-3 expressing wild type reverse transcriptase infected in human PBMC by ELISA; assay type: functional, organism-based; settings: Human immunodeficiency virus 1, NL 4-3
Outline: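 Fresh donor PBMCs, HIV- and HBV-seronegative, were stimulated with 4 μg/ml PHA for 48 to 72 h and kept on 20 U/ml rhIL-2. Cells pooled from at least two donors were seeded at 5 × 10^4 per well and infected at MOI ~0.1. Nine compound concentrations were run in triplicate wells for 7 days.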

[8] = tested on: Human immunodeficiency virus 1; assay: Antiviral activity against HIV1 52534-2 harboring reverse transcriptase 41L//74V/210W/215Y/184V/69SSS mutant gene infected in human PBMC by ELISA; assay type: functional, organism-based; settings: Human immunodeficiency virus 1, 52534-2
Outline: (§3)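 Fresh PBMCs pooled from at least two HIV- and HBV-seronegative donors, stimulated with PHA 4 μg/ml for 48–72 h and kept in rhIL-2 20 U/ml. Seeded at 5 × 10^4 cells/well and infected with RT-mutant HIV-1 clones at MOI ~0.1. Nine compound concentrations, triplicate wells, 7-day incubation. EC50 reported as mean ± SD of one to three independent experiments.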

[9] = tested on: Human immunodeficiency virus 1; assay: Antiviral activity against HIV1 isolate 057 expressing wild type reverse transcriptase gene by phenosense assay; assay type: functional, organism-based; settings: Human immunodeficiency virus 1, isolate 057
Outline: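 In the PhenoSense recombinant virus assay, virus was tested against increasing drug concentrations. EC50 came from the inhibition curve and was compared with a drug-sensitive reference virus.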

[10] = tested on: Human immunodeficiency virus 1; assay: Antiviral activity against HIV1 isolate 061 harboring reverse transcriptase M41L/D67N/K70R/M184V/L210W/T215Y/K219E mutant gene by phenosense assay; assay type: functional, organism-based; settings: Human immunodeficiency virus 1, isolate 061; outline: as §1
[11] = tested on: Human immunodeficiency virus 1; assay: Antiviral activity against HIV1 isolate 066 harboring reverse transcriptase 184V mutant gene by phenosense assay; assay type: functional, organism-based; settings: Human immunodeficiency virus 1, isolate 066; outline: as §1
[12] = tested on: Human immunodeficiency virus 1; assay: Antiviral activity against HIV1 isolate 162 harboring reverse transcriptase A62V/V75I/F77L/Y115F/F116Y/Q151M/M184V mutant gene by phenosense assay; assay type: functional, organism-based; settings: Human immunodeficiency virus 1, isolate 162; outline: as §1
[13] = tested on: Human immunodeficiency virus 1; assay: Antiviral activity against HIV1 isolate 215 harboring reverse transcriptase D67N/K70E mutant gene by phenosense assay relative to wild type; assay type: functional; outline: as §2
[14] = tested on: Human immunodeficiency virus 1; assay: Antiviral activity against HIV1 isolate 071 harboring reverse transcriptase 65R/S68N/184V mutant gene by phenosense assay; assay type: functional, organism-based; settings: Human immunodeficiency virus 1, isolate 071; outline: as §1
[15] = tested on: Human immunodeficiency virus 1; assay: Antiviral activity against HIV1 isolate 058 harboring reverse transcriptase M41L/D67N/K70R/L210W/T215F/K219Q mutant gene by phenosense assay relative to wild type; assay type: functional; outline: as §1
[16] = tested on: Human immunodeficiency virus 1; assay: Antiviral activity against HIV1 isolate 188 harboring reverse transcriptase T215Y/M184V mutant gene by phenosense assay relative to wild type; assay type: functional; outline: as §1
[17] = tested on: Human immunodeficiency virus 1; assay: Antiviral activity against HIV1 isolate 066 harboring reverse transcriptase 184V mutant gene by phenosense assay relative to wild type; assay type: functional; outline: as §1
[18] = tested on: Human immunodeficiency virus 1; assay: Antiviral activity against HIV1 isolate 204 harboring reverse transcriptase M41L/L210W/T215Y/M184V mutant gene by phenosense assay relative to wild type; assay type: functional; outline: as §2
[19] = tested on: Human immunodeficiency virus 1; assay: Antiviral activity against HIV1 isolate 067 harboring reverse transcriptase A62V/D67G/T69SVG/V75I/T215I mutant gene by phenosense assay relative to wild type; assay type: functional; outline: as §1
[20] = tested on: Human immunodeficiency virus 1; assay: Antiviral activity against HIV1 isolate 153 harboring reverse transcriptase L74V mutant gene by phenosense assay; assay type: functional, organism-based; settings: Human immunodeficiency virus 1, isolate 153; outline: as §1
[21] = tested on: Human immunodeficiency virus 1; assay: Antiviral activity against HIV1 7324-1 harboring reverse transcriptase 41L/67N/69N/70R/215F/219E mutant gene infected in human PBMC by ELISA; assay type: functional, organism-based; settings: Human immunodeficiency virus 1, 7324-1; outline: as §3
[22] = tested on: Human immunodeficiency virus 1; assay: Antiviral activity against HIV1 isolate 220 harboring reverse transcriptase K70E/M184V mutant gene by phenosense assay relative to wild type; assay type: functional; outline: as §2
[23] = tested on: Human immunodeficiency virus 1; assay: Antiviral activity against HIV1 isolate 067 harboring reverse transcriptase A62V/D67G/T69SVG/V75I/T215I mutant gene by phenosense assay; assay type: functional, organism-based; settings: Human immunodeficiency virus 1, isolate 067; outline: as §1
[24] = tested on: Human immunodeficiency virus 1; assay: Antiviral activity against HIV1 isolate 211 harboring reverse transcriptase D67N/K70R/T215F/K219E/M184V mutant gene by phenosense assay relative to wild type; assay type: functional; outline: as §2
[25] = tested on: Human immunodeficiency virus 1; assay: Antiviral activity against HIV1 isolate 070 harboring reverse transcriptase 65R/S68G mutant gene by phenosense assay; assay type: functional, organism-based; settings: Human immunodeficiency virus 1, isolate 070; outline: as §1
[26] = tested on: Human immunodeficiency virus 1; assay: Antiviral activity against HIV1 isolate 060 harboring reverse transcriptase M41L/D67N/K70R/L210W/T215Y/K219E mutant gene by phenosense assay relative to wild type; assay type: functional; outline: as §1
[27] = tested on: Human immunodeficiency virus 1; assay: Antiviral activity against HIV1 isolate 201 harboring reverse transcriptase M41L/L210W/T215Y mutant gene by phenosense assay relative to wild type; assay type: functional; outline: as §2
[28] = tested on: Human immunodeficiency virus 1; assay: Antiviral activity against HIV1 isolate 185 harboring reverse transcriptase T215Y mutant gene by phenosense assay relative to wild type; assay type: functional; outline: as §1
[29] = tested on: Human immunodeficiency virus 1; assay: Antiviral activity against HIV1 isolate 160 harboring reverse transcriptase S68G/V75(I/T)/F77L/Y115F/F116Y /Q151M mutant gene by phenosense assay; assay type: functional, organism-based; settings: Human immunodeficiency virus 1, isolate 160; outline: as §1
[30] = tested on: Human immunodeficiency virus 1; assay: Antiviral activity against HIV1 isolate 212 harboring reverse transcriptase L210W/T215Y mutant gene by phenosense assay relative to wild type; assay type: functional; outline: as §2
[31] = tested on: Human immunodeficiency virus 1; assay: Antiviral activity against HIV1 isolate 157 harboring reverse transcriptase L74V/M184V mutant gene by phenosense assay; assay type: functional, organism-based; settings: Human immunodeficiency virus 1, isolate 157; outline: as §1

Cc1cn([C@H]2C[C@H](N=[N+]=[N-])[C@@H](CO)O2)c(=O)[nH]c1=O [ZIDOVUDINE]
EC50 [1]: 1000 nM | EC50 [2]: 6 nM | fold change (FC) [3]: 0.51 | fold change (FC) [4]: 0.41 | fold change (FC) [5]: 20 | fold change (FC) [6]: 100 | EC50 [7]: 0.53 nM | EC50 [8]: 350 nM | EC50 [9]: 17 nM | EC50 [10]: 2200 nM | EC50 [11]: 17 nM | EC50 [12]: 4200 nM | fold change (FC) [13]: 0.21 | EC50 [14]: 11 nM | fold change (FC) [15]: 350 | fold change (FC) [16]: 2.6 | fold change (FC) [17]: 0.63 | fold change (FC) [18]: 3.9 | fold change (FC) [19]: >920 | EC50 [20]: 11 nM | EC50 [21]: 330 nM | fold change (FC) [22]: 0.13 | EC50 [23]: > 25000 nM | fold change (FC) [24]: 7 | EC50 [25]: 12 nM | fold change (FC) [26]: 400 | fold change (FC) [27]: 98 | fold change (FC) [28]: 38 | EC50 [29]: 2500 nM | fold change (FC) [30]: 7.6 | EC50 [31]: 6 nM
